Assay outcomes from PubChem BioAssay.
Rows were chosen to be rich in hits. Some 2.9% of all compounds tested hit in one or more screens of this group.
MEKK3 PB1 HTS: modulators of MEKK3-MEK5 PB1 binding, primary screen, biochemical, wildtype MEKK3, multiplex bead flow cytometry, Alexa488-MEK5; bead-based flow cytometry, Alexa488-MEK5 binding to MEKK3; actives lie on both sides; 0 = blocked by unlabeled MEK5, 100 = vehicle; binding response (% of control), % at 10 µM; hit rate 1.4% among 290,000;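 active means binding response more than 3 SD above or below the average of its plate-row segment, actives on both sides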;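 further: Alexa488 bead fluorescence after subtracting the streptavidin-only scavenger bead signal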
MEKK2 WT-MEK5: modulators of MEK5 binding to wildtype MEKK2, primary screen, biochemical, multiplex bead flow cytometry, Alexa488-MEK5; Alexa488-MEK5 binding to MEKK2 WT; actives lie on both sides; AID 1531, 2009; Mitogen-activated protein kinase kinase kinase 2 (Homo sapiens), Q9Y2U5; hit rate 1.1% among 290,000; binding response (% of control), % at 10 µM; in the data active means binding response below about 67% or above about 130%
ATG4B inhibitor: ATG4B protease inhibitors, primary screen, biochemical, fluorescence, uHTS. hit rate 0.51% among 340,000. inhibition, % at 8.33 µM. ATG4B cleavage of LC3-PLA2, NBD-HPC fluorescence, 1 h. Cysteine protease ATG4B (Homo sapiens), Q9Y4P1. AID 504462, 2011; in the data active means inhibition above about 40%
Dynein cargo inh: inhibitors of GR-EGFP nuclear translocation, primary screen, dynein cargo transport inhibitor project, imaging, high-content, 3617.4 mouse cells; test concentration mostly 20 µM; stimulated with dexamethasone, 1 µM; hits give low values; z-score, hits read low; hit rate 0.47% among 220,000; AID 1381, 2008;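 active means plate z-score of nuclear minus cytoplasmic receptor signal below a set negative limit, without overly bright fluorescence or cell loss, cut at about -3.5 in these data, passing the limit was not always enough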;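 further: z-score of nuclear minus cytoplasmic ring GR-EGFP intensity difference per well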
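medium = tetracycline-free induction medium containing charcoal-stripped FBS | probe or stimulus = dexamethasone, 1.0 µM final | timing = 48 h induction, then 1 h compound, then 30 min agonist, 37 °C | detection = automated 10x imaging of fixed Hoechst-stained cells | read-out basis = nuclear versus cytoplasmic GR-EGFP signal, averaged per well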
B2AR ag: beta2AR agonists driving receptor internalization, primary screen, cell-based, FAP fluorogen, flow cytometry; Beta-2 adrenergic receptor (Homo sapiens), P07550; Am2.2-beta2AR cells; response, % (test concentration not listed); hit rate 0.43% among 340,000;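 active means response above a set limit, near 3 SD of response in nonfluorescent compounds, cut at about 42% in these data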
Target sequence (P07550 whole entry, looked up): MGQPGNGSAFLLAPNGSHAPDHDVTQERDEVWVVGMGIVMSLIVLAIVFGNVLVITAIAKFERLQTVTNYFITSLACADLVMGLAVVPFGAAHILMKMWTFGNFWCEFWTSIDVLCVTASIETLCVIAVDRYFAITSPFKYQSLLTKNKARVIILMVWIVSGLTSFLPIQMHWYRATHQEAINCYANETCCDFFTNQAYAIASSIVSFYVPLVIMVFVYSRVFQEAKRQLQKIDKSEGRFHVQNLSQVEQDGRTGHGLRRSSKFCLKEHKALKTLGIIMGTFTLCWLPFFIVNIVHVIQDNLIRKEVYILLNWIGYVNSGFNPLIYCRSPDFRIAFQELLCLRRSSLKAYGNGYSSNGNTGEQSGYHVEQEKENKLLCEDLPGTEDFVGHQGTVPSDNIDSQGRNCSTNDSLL
MEKK2 mut-MEK5: MEK5 binding signal on mutant MEKK2 PB1, primary screen, biochemical, multiplex bead flow cytometry, Alexa488-MEK5 | AID 1530, 2009 | Alexa488-MEK5 binding to MEKK2 mutant | percent response, % at 10 µM | hit rate 0.35% among 290,000; in the data active means percent response above about 24%, passing the limit was not always enough
B2AR ag CP1: beta2AR agonists via receptor internalization, confirmation, cell-based, FAP fluorogen, flow cytometry, single point, cherry pick 1; shares compounds with B2AR ag; Am2.2-beta2AR cells, FAP surface receptor; hits give low values; percent response (surface receptor), % at 10 µM; hit rate 25% among 1,100; AID 540358, 2011;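 active means surface receptor percent response at or below 58%, roughly 3 SD from nonfluorescent compounds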
B2AR FAP counter: fluorescence artifact in beta-2AR agonist FAP counterscreen. shares compounds with B2AR ag. Am2.2 cells, FAP fluorogen flow cytometry; hits give low values. calls only at 10 µM. 1,100 tested, under 10 active. AID 588765;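 active means percent response below a set limit in fluorescence channel 1 and below 50% in channel 8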
* marks the source's active call; other numbers are inactive results; i = inactive; x = no result shown.

SMILES	MEKK3 PB1 HTS	MEKK2 WT-MEK5	ATG4B inhibitor	Dynein cargo inh	B2AR ag	MEKK2 mut-MEK5	B2AR ag CP1	B2AR FAP counter
CCc1ccc(OCc2nnc(-c3ccccc3Br)o2)cc1	x	x	-5	x	-2	x	92	i
C=CCOC(=O)C1=C(C)NC(SCC(=O)N(CC)CC)=C(C#N)C1c1ccccc1 (stereo not drawn)	x	x	-6	0.24	12	x	x	x
COc1cc2nc(SCc3ccc(F)cc3)n(Cc3cccs3)c(=N)c2cc1OC	103	116	-10	-0.25	7	2	x	x
CC1CCCN(C(=O)COC(=O)c2ccc[nH]c2=O)C1 (stereo not drawn)	104	103	10	-0.013	51*	2	98	i
CCc1cccc(C)c1NS(=O)(=O)Cc1ccccc1	104	104	0	x	1	10	x	x
Cc1c(Cl)cccc1N1C(=O)C(N2C(=O)c3cccc([N+](=O)[O-])c3C2=O)C1c1cccs1 (stereo not drawn)	100	98	-17	-0.74	52*	3	96	i
CCCc1cc(=O)n2c(nc3ccccc32)[nH]1	115	114	-3	-1.1	68*	12	95	i
COc1cc2nc(N3CCNCC3)nc(N)c2cc1OC	99	106	-10	1.2	61*	-3	51*	i
O=C(COC(=O)C1=COCCO1)NC1CCCCCCC1	103	99	-8	-0.27	-6	-2	x	x
O=C1OC(c2ccccc2)(c2ccccc2)c2ccccc21	x	x	8	x	56*	x	66	i
Cc1ccc(-n2nnc3c(SCC(=O)NCC4CCCO4)ncnc32)cc1 (stereo not drawn)	99	100	-18	0.028	51*	0	92	i
Cc1ccc(NC(=S)NNC(C)(C)C)cc1	100	100	-3	-0.88	1	7	103	i
COc1cc(OC)c2ccc(=O)oc2c1C(CCN1CCCC(C)C1)c1ccc2c(c1)OCO2 (stereo not drawn)	94	102	7	-0.62	12	5	x	x
Cc1ccc(Nc2cc(C)nc(N3CCOCC3)n2)cc1	101	100	-3	-0.49	11	7	x	x
CC(Sc1nc(-c2ccccc2)cc(C(F)(F)F)n1)C(=O)N1CCOCC1 (stereo not drawn)	93	95	-9	-0.29	91*	1	14*	i
Cc1cc(S(=O)(=O)N2CCOCC2)ccc1OCC(=O)Nc1ccc(F)cc1	101	100	-13	x	3	2	112	i
CN(CC(=O)N1CCN(c2ccccn2)CC1)S(=O)(=O)c1ccc(Cl)cc1	93	84	3	x	110*	-9	33*	i
Cn1c(SCC(=O)NCC2CCCO2)ncc(C(=O)Nc2ccc(F)cc2)c1=O (stereo not drawn)	x	x	-1	x	46*	x	98	i
CCOc1ccccc1N=NC1C(=O)N(C(N)=S)N=C1C (stereo not drawn)	105	104	0	x	-1	8	86	i
NC(=O)CC(NC(=O)c1ccccc1)c1ccc(NCCCN2CCCC2=O)c([N+](=O)[O-])c1 (stereo not drawn)	98	104	-2	x	90*	-4	36*	i
CCC(=O)N1CCc2cc(Br)cc(S(=O)(=O)NCCN3CCCCC3C)c21 (stereo not drawn)	100	105	-12	-1.4	-2	4	x	x
COc1ccc(-c2nc3c4ccccc4ccn3c2CN2CCOCC2)cc1OC	106	105	-14	0.41	53*	7	41*	i
Cc1ccc(S(=O)(=O)Nc2ccncc2)c(C)c1N(C)S(=O)(=O)c1ccc(F)cc1	92	95	1	-0.27	84*	-3	106	i
CC1CCN(C(=O)C(C)Sc2nc(-c3ccccc3)cc(C(F)(F)F)n2)CC1 (stereo not drawn)	100	96	2	-0.79	15	-2	111	i
CCOc1cc(CNCC(O)c2ccccc2)cc(Cl)c1OC (stereo not drawn)	111	115	1	-0.53	0	0	110	i
SMILES	MEKK3 PB1 HTS	MEKK2 WT-MEK5	ATG4B inhibitor	Dynein cargo inh	B2AR ag	MEKK2 mut-MEK5	B2AR ag CP1	B2AR FAP counter
NC(=O)CC(NC(=O)c1ccccc1)c1ccc(N2CCN(c3ccccn3)CC2)c([N+](=O)[O-])c1 (stereo not drawn)	101	95	-3	x	2	-5	109	i
CC(C)CC(=O)N1CCN(Cc2ccc(Cl)cc2)CC1	99	98	-8	x	3	-2	x	x
Cc1ccc(S(=O)(=O)N(C)CC(=O)N2CCN(c3ccccn3)CC2)cc1	106	103	-3	0.3	99*	2	16*	i
Cc1ccc(S(=O)(=O)N2CCCCC2)cc1NC(=O)C1CC(=O)N(c2ccc3c(c2)OCCO3)C1 (stereo not drawn)	x	x	1	x	6	x	x	x
CC(=O)[C@@]1(O)CCC2C3CC[C@H]4C[C@@H](O)CC[C@]4(C)C3CC[C@@]21C (stereo partly drawn)	x	x	0	x	-1	x	x	x
COc1cc2c(cc1Cl)C(=O)C(F)(c1ccccc1)C(=O)N2 (stereo not drawn)	96	101	-9	0.23	81*	-6	13*	i
CCOc1cc(CNCCc2ccc(S(N)(=O)=O)cc2)ccc1OCc1ccccc1	83	126	2	0.63	13	1	110	i
CC(C)(C)c1ccc(OCC(=O)Nc2ccc(-c3nc4cccnc4o3)cc2)cc1	100	97	-2	0.73	110*	-2	40*	i
Cc1cc(C(C)(C)C)cc(C)c1CCNC(=O)c1c(C)noc1C	x	x	1	x	-3	x	x	x
Cn1c(=O)c2[nH]c(C=Cc3ccc4c(c3)OCO4)nc2n(C)c1=O	x	x	-1	x	-1	x	x	x
CSc1nc(/C=C2\C=Nc3ccccc32)c(O)n1C	101	101	5	-0.31	0	-1	x	x
COCCCNC(=O)CCCN1C(=O)c2cccnc2Sc2ccccc21	102	104	-5	x	-5	-1	x	x
Cn1nc(-c2ccc(C(=O)NCCO)cc2)c2ccccc2c1=O	91	93	6	2.3	-5	-14	111	i
CCCCN1C(N)=NC[C@@H]1Cc1ccc(O)cc1	97	106	-2	0.077	-6	1	x	x
O=C1c2cccc([N+](=O)[O-])c2C(=O)N1C1CCCCC1	99	95	1	x	-6	-11	x	x
